Experimental findings from ChEMBL document CHEMBL1157128, “Silica-supported fluoroboric acid (HBF(4)-SiO(2)) catalyzed highly productive synthesis of thiomorpholides as activators of l-asparaginase as well as the antioxidant agent” (Bioorg Med Chem, 2010) are described below.

Structures are written as SMILES. The source made the active and inactive calls. The calls are words filed in the database; no cut-off is given here.

Experiment [1] deals with Radical scavenging activity. Kind of experiment: Antioxidant activity assessed as DPPH free radical scavenging activity at 1 mM/ml after 30 mins. Format: functional. Summed up: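 DPPH scavenging assay. 1 mM compound stock was mixed with DPPH in methanol (0.5 mL, 0.3 mM) in a 3 mL total mixture and left at room temperature for 30 min. Absorbance was read at 520 nm. Percent activity was calculated as [1 − OD test/OD control] × 100. BHA served as standard.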
(DPPH is a stable violet radical that fades when it is reduced.)

The test system of experiment [2] is L-asparaginase (Erwinia carotovora). Briefly: Ratio of Vmax to Km for Erwinia carotovora L-asparaginase by Lineweaver-Burke plot. The conditions noted are these: Pectobacterium carotovorum.
For experiment [3] the test system is unchanged. Briefly: Binding affinity to Erwinia carotovora L-asparaginase by spectrophotometry. The conditions noted are these: Pectobacterium carotovorum.

For `S=C(Cc1ccco1)N1CCOCC1`, in experiment [1], the Activity is 0%. For `Oc1ccccc1CC(=S)N1CCOCC1`, the Vmax/Km in experiment [2] was 4.04. Moreover, the Activity in experiment [1] amounted to 36.1%. In addition, in experiment [3], the KA stood at 0.625 µM.

As for `S=C(CCCc1ccccc1)N1CCOCC1`, the Activity in experiment [1] worked out at 0%. Same read-out and setting: to `S=C(Cc1ccc(OCc2ccccc2)cc1)N1CCOCC1` belongs 25.9%. The same measure, in the same setting: to `O=[N+]([O-])c1ccc(CC(=S)N2CCOCC2)cc1` belongs 0%; to `COc1ccc(O)c(C(C)(C)C)c1.COc1ccc(O)cc1C(C)(C)C`, 72.3%. On the same count and under the same terms, next, `S=C(Cc1ccccc1)N1CCOCC1`: 24.3%. Regarding `COc1ccc(CC(=S)N2CCOCC2)cc1OC`, in experiment [2], the Vmax/Km was determined as 13.3. In addition, the Activity in experiment [1] is 32.6%. Moreover, in experiment [3], the outcome was Active and the KA came to 0.985 µM. With `S=C(Cc1ccc2ccccc2c1)N1CCOCC1`, in experiment [1], the Activity is 0%.

With `Cc1ccc(CC(=S)N2CCOCC2)cc1`, the Activity in experiment [1] was 21.6%. As for `Nc1ccccc1CC(=S)N1CCOCC1`, in experiment [1], the Activity came out at 0%.

For `COc1ccc(CC(=S)N2CCOCC2)cc1`, the Vmax/Km in experiment [2] was 6.25. In experiment [1], the Activity worked out at 24.3%. In addition, in experiment [3], the outcome was Active and the KA came out at 0.0851 µM. For `S=C(Cc1ccc(Br)cc1)N1CCOCC1`, the Activity in experiment [1] worked out at 0%.
